Experimental data as given in publication PMC11316633 (European journal of medicinal chemistry, 2024).
pIC50: −log10 of the molar value. Read-outs that look alike come from different tables or passages of the source.

How the values were obtained:
CDK7/Cyclin H/MNAT1 = CDK7/Cyclin H/MNAT1 (Homo sapiens, UniProt P50613); assay: Adapta Eu kinase assay; format: biochemical
Procedure, shortened: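 CDK7/Cyclin H/MNAT1 complex tested by an outside contract service in Adapta Eu format, with ATP at its Km concentration.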

CDK7 = CDK7 (Homo sapiens, UniProt P50613); assay: Immunoblot analysis of CDK7 degradation in Jurkat cells; format: cell-based; conditions: Jurkat cells, 16 h, Western blot; for CDK7 degradation (in words): 1 μM
Sequence of CDK7 (P50613 2-346 limits assumed): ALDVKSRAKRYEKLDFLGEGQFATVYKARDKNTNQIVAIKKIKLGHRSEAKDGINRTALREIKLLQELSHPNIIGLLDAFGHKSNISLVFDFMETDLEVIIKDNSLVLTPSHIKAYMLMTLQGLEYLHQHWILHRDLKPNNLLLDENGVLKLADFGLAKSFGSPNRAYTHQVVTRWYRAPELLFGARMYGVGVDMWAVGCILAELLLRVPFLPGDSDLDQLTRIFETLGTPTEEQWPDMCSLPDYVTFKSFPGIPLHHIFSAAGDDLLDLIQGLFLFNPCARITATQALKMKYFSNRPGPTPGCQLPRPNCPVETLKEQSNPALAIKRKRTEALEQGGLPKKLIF
Sequence of CDK7 (P51946 whole entry partner): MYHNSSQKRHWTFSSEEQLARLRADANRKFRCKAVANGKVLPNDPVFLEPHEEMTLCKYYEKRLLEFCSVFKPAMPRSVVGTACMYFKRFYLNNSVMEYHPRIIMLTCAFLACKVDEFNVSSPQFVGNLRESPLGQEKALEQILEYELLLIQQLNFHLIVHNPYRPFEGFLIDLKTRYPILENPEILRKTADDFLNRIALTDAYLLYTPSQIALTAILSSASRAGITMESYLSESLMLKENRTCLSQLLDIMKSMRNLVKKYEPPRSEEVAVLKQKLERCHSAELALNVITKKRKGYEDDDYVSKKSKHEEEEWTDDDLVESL
Sequence of CDK7 (P51948 whole entry partner): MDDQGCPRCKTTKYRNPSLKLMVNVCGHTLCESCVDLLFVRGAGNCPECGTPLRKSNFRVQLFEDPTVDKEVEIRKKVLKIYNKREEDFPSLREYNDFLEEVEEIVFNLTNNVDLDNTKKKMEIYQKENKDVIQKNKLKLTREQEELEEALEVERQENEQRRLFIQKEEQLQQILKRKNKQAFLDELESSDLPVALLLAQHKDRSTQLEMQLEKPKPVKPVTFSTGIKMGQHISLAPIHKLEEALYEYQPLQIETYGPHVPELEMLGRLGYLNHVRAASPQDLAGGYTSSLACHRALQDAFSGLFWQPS
Procedure, shortened: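 Jurkat cells received test compound at 0.1 or 1 μM for 16 h, 0.1 μM for 0.5–24 h, or a concentration series for 6 h. Other arms were pretreated 2 h with MG132, MLN-4924, parent CDK7 inhibitor or VHL ligand, or used VHL-knockout Jurkat (6 h). Blots: RIPA lysis, 4–20% SDS-PAGE, nitrocellulose, anti-CDK7 1:1000, β-actin 1:5000, IRDye secondaries. Mean ± SEM of three biological replicates.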

Sequence of CDK7/Cyclin H/MNAT1 (P50613 whole entry): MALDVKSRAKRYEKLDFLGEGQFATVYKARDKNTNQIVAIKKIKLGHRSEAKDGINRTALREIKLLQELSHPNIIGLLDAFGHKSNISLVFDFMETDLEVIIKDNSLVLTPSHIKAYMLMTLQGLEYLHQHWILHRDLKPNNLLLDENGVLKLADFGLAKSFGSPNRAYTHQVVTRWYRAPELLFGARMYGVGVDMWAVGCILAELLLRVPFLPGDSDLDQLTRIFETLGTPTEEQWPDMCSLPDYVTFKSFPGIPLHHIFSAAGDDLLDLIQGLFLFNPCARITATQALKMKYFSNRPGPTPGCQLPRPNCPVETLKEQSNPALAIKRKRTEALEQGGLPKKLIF
Sequence of CDK7/Cyclin H/MNAT1 (P51946 whole entry partner): as the sequence (P51946 whole entry partner) above
Sequence of CDK7/Cyclin H/MNAT1 (P51948 whole entry partner): as the sequence (P51948 whole entry partner) above

Work on `CN(C)C[C@@H](NC(=O)N1Cc2c(NC(=O)c3ccc(C(=O)NCCCC#Cc4cccc5c4C(=O)N(C4CCC(=O)NC4=O)C5=O)cc3)n[nH]c2C1(C)C)c1ccccc1` (stereo partly drawn) [Compound 8, N1-(5-(((S)-2-(dimethylamino)-1-phenylethyl)carbamoyl)-6,6-dimethyl-1,4,5,6-tetrahydropyrrolo[3,4-c]pyrazol-3-yl)-N4-(5-(2-(2,6-dioxopiperidin-3-yl)-1,3-dioxoisoindolin-4-yl)pent-4-yn-1-yl)terephthalamide] yielded a pIC50 (CDK7/Cyclin H/MNAT1) of 8.16.
In the case of `Cc1ncsc1-c1ccc([C@H](C)NC(=O)[C@@H]2C[C@@H](O)CN2C(=O)[C@@H](NC(=O)CCNC(=O)c2ccc(C(=O)Nc3n[nH]c4c3CN(C(=O)N[C@H](CN(C)C)c3ccccc3)C4(C)C)cc2)C(C)(C)C)cc1` [Compound 10, N1-(5-(((S)-2-(dimethylamino)-1-phenylethyl)carbamoyl)-6,6-dimethyl-1,4,5,6-tetrahydropyrrolo[3,4-c]pyrazol-3-yl)-N4-(3-(((S)-1-((2S,4R)-4-hydroxy-2-(((S)-1-(4-(4-methylthiazol-5-yl)phenyl)ethyl)carbamoyl)pyrrolidin-1-yl)-3,3-dimethyl-1-oxobutan-2-yl)amino)-3-oxopropyl)terephthalamide], the “CDK7 degradation (in words)” value (CDK7) was “moderate degradation”.
With `Cc1ncsc1-c1ccc([C@H](C)NC(=O)[C@@H]2C[C@@H](O)CN2C(=O)[C@@H](NC(=O)CCCCCCCNC(=O)c2ccc(C(=O)Nc3n[nH]c4c3CN(C(=O)N[C@H](CN(C)C)c3ccccc3)C4(C)C)cc2)C(C)(C)C)cc1` [Compound 13, N1-(5-(((S)-2-(dimethylamino)-1-phenylethyl)carbamoyl)-6,6-dimethyl-1,4,5,6-tetrahydropyrrolo[3,4-c]pyrazol-3-yl)-N4-(8-(((S)-1-((2S,4R)-4-hydroxy-2-(((S)-1-(4-(4-methylthiazol-5-yl)phenyl)ethyl)carbamoyl)pyrrolidin-1-yl)-3,3-dimethyl-1-oxobutan-2-yl)amino)-8-oxooctyl)terephthalamide] the pIC50 (CDK7/Cyclin H/MNAT1) was 8.11 and the “reduction in CDK7 protein” value (CDK7; 0.1 μM or 1 μM) was “more than 80%”.
For `Cc1ncsc1-c1ccc([C@H](C)NC(=O)[C@@H]2C[C@@H](O)CN2C(=O)[C@@H](NC(=O)CCOCCOCCNC(=O)c2ccc(C(=O)Nc3n[nH]c4c3CN(C(=O)N[C@H](CN(C)C)c3ccccc3)C4(C)C)cc2)C(C)(C)C)cc1` [Compound 15, N1-(5-(((S)-2-(dimethylamino)-1-phenylethyl)carbamoyl)-6,6-dimethyl-1,4,5,6-tetrahydropyrrolo[3,4-c]pyrazol-3-yl)-N4-(2-(2-(3-(((S)-1-((2S,4R)-4-hydroxy-2-(((S)-1-(4-(4-methylthiazol-5-yl)phenyl)ethyl)carbamoyl)pyrrolidin-1-yl)-3,3-dimethyl-1-oxobutan-2-yl)amino)-3-oxopropoxy)ethoxy)ethyl)terephthalamide], the pIC50 (CDK7/Cyclin H/MNAT1) was 8.12.
`CC(=O)N[C@H](C(=O)N1C[C@H](O)C[C@H]1C(=O)N[C@@H](C)c1ccc(-c2scnc2C(=O)NCCCCCNC(=O)c2ccc(C(=O)Nc3n[nH]c4c3CN(C(=O)N[C@H](CN(C)C)c3ccccc3)C4(C)C)cc2)cc1)C(C)(C)C` [Compound 22, N1-(5-(5-(4-((S)-1-((2S,4R)-1-((S)-2-acetamido-3,3-dimethylbutanoyl)-4-hydroxypyrrolidine-2-carboxamido)ethyl)phenyl)thiazole-4-carboxamido)pentyl)-N4-(5-(((S)-2-(dimethylamino)-1-phenylethyl)carbamoyl)-6,6-dimethyl-1,4,5,6-tetrahydropyrrolo[3,4-c]pyrazol-3-yl)terephthalamide] was tested, and the “CDK7 degradation (in words)” value (CDK7) was “moderate reduction of CDK7 protein levels”.
Work on “N1-(5-(((R)-2-(dimethylamino)-1-phenylethyl)carbamoyl)-6,6-dimethyl-1,4,5,6-tetrahydropyrrolo[3,4-c]pyrazol-3-yl)-N4-((S)-14-((2S,4R)-4-hydroxy-2-(((S)-1-(4-(4-methylthiazol-5-yl)phenyl)ethyl)carbamoyl)pyrrolidine-1-carbonyl)-15,15-dimethyl-12-oxo-3,6,9-trioxa-13-azahexadecyl)terephthalamide [Compound 16]” yielded a pIC50 (CDK7/Cyclin H/MNAT1; read-out: IC50 (CDK7 binding affinity, Table 2), VHL-based compounds, Adapta Eu kinase assay, Km ATP) of 7.86.
